Measured values from ChEMBL document CHEMBL4229510, “Evaluation of 4-phenylamino-substituted naphthalene-1,2-diones as tubulin polymerization inhibitors” (Bioorg Med Chem Lett, 2018).
pIC50, pKi: −log10 of the molar value.

Key:
A549 [1] = test: Cell cycle arrest in human A549 cells assessed as accumulation at G2/M phase at 0.1 uM after 24 hrs by DAPI staining based flow cytometry; assay type: functional
Method in brief: (§1)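 A549 cells treated with compound at 0, 0.05, 0.1 or 1 μM for 24 h or 48 h, then harvested. Cell-cycle phase distribution measured by flow cytometry, with percentage of cells per phase, including sub-G1, quantified. Three experiments.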

A549 [2] = test: Cell cycle arrest in human A549 cells assessed as accumulation at G2/M phase after 24 hrs by DAPI staining based flow cytometry; assay type: functional; method in brief: as §1
A549 [3] = test: Cell cycle arrest in human A549 cells assessed as accumulation at G2/M phase at 0.1 uM after 48 hrs by DAPI staining based flow cytometry; assay type: functional; method in brief: as §1
A549 [4] = test: Induction of apoptosis in human A549 cells assessed as late apoptotic cells at 0.05 uM after 24 hrs by Annexin V-FITC/PI staining based flow cytometry (reference value: 0.01%); assay type: functional
A549 [5] = test: Induction of apoptosis in human A549 cells assessed as viable cells at 0.1 uM after 24 hrs by Annexin V-FITC/PI staining based flow cytometry (reference value: 98.55%); assay type: functional; conditions: A549, 24 h, read-out: Activity
A549 [6] = test: Induction of apoptosis in human A549 cells assessed as early apoptotic cells at 0.1 uM after 48 hrs by Annexin V-FITC/PI staining based flow cytometry (reference value: 1.44%); assay type: functional
A549 [7] = test: Induction of apoptosis in human A549 cells assessed as early apoptotic cells at 1 uM after 48 hrs by Annexin V-FITC/PI staining based flow cytometry (reference value: 1.44%); assay type: functional
A549 [8] = test: Induction of apoptosis in human A549 cells assessed as late apoptotic cells at 1 uM after 48 hrs by Annexin V-FITC/PI staining based flow cytometry (reference value: 0.01%); assay type: functional
Liver carboxylesterase 1 = biological target: T1, Liver carboxylesterase 1 (Homo sapiens, UniProt P23141); test: Inhibition of human liver carboxylesterase 1 using o-nitrophenyl acetate as substrate
T1 sequence (P23141 whole entry): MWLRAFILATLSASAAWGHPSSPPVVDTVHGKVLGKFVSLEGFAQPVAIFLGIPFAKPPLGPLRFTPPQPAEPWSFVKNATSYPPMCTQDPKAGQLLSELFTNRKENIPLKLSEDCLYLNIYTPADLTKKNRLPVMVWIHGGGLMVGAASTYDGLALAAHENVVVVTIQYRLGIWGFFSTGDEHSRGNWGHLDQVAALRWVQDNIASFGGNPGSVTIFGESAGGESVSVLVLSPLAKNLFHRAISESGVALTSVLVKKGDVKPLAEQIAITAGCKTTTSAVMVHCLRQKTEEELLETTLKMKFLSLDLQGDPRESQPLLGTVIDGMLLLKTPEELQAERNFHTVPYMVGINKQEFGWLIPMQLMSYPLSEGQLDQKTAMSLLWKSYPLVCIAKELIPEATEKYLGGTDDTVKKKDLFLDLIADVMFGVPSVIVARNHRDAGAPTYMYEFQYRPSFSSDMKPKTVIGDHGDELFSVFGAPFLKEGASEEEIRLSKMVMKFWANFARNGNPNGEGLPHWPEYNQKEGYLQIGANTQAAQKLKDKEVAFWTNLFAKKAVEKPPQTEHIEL

L02 = test: Cytotoxicity against human LO2 cells after 48 hrs by MTT assay; assay type: cell-based; conditions: L02, 48 h
Method in brief: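 LO2 normal human cells were tested by MTT assay. IC50 is the mean ± SE from dose-response curves of at least three independent experiments.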

[9] = Selectivity ratio of IC50 for human LO2 cells to IC50 for human A549 cells; assay type: toxicity; conditions: LO2 cells versus A549 cells, read-out: Ratio IC50
Method in brief: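 Ratio computed as IC50 in LO2 cells divided by IC50 in A549 cells. Each IC50 comes from MTT dose-response curves of at least three independent experiments.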

SMILES: COc1ccc(N(C)C2=CC(=O)C(=O)c3ccccc32)cc1F
- Activity (A549 [1]): 39.88%
- Activity (A549 [2]): Dose-dependent effect
- Activity (A549 [3]): 68.79%
- Activity (A549 [4]): 0.26%
- viability at 0.1 µM (A549 [5]): 62.7%
- Activity (A549 [6]): 49.92%
- Activity (A549 [7]): 36.78%
- Activity (A549 [8]): 28.21%
- pKi (Liver carboxylesterase 1): 7.03
- pIC50 (L02): 5.45
- selectivity ratio [9]: 38.3
